Experimental data: ChEMBL document CHEMBL1128538, “Novel antagonists of platelet-activating factor. 1. Synthesis and structure-activity relationships of benzodiazepine and benzazepine derivatives of 2-methyl-1-phenylimidazo[4,5-c]pyridine” (J Med Chem, 1995)

molecular target: Platelet-activating factor receptor (Mus musculus) (UniProt Q62035); experiment: Ability to protect mice from lethal effects after administration of PAF (Platelet-Activating Factor); assay type: functional, organism-based
Outline: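 Mice received the test agent orally and were then given a lethal PAF injection. ED50 was taken as the oral dose that protected the animals from PAF-induced death.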

Platelet-activating factor receptor (Mus musculus), sequence (Q62035 whole entry): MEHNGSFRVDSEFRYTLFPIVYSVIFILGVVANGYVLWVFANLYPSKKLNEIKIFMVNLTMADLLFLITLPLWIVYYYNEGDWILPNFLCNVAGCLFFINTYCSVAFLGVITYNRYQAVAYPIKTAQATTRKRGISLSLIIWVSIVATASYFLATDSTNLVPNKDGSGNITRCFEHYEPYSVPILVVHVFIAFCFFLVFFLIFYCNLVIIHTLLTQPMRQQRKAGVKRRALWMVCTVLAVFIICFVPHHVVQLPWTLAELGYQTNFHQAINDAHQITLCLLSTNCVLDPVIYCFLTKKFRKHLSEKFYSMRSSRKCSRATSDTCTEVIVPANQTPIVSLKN

Q: With `Cc1nc2cnccc2n1-c1ccc(C2=Nc3ccccc3N(C)C(=O)C2)cc1` as the compound, how does the ED50 read?
A: 0.03 mg/kg

Q: How did the ED50 turn out when `Cc1nc2cnccc2n1-c1ccc(C2=Nc3ccccc3NC(=O)C2)cc1` was run?
A: 0.5 mg/kg

Q: Which ED50 does the source give for `Cc1cc2c(cc1C)NC(=O)CC(c1ccc(-n3c(C)nc4cnccc43)cc1)=N2` here?
A: 0.12 mg/kg

Q: With `Cc1nc2cnccc2n1-c1ccc(C2=Nc3cc(Cl)c(Cl)cc3C(=O)NC2)cc1` as the compound, how does the ED50 read?
A: 0.2 mg/kg

Q: `Cc1nc2cnccc2n1-c1ccc(C2CC(=O)Nc3cc(Cl)c(Cl)cc3C2)cc1` (stereo not given) was tested. Which ED50 did it give?
A: 0.05 mg/kg

Q: How did the ED50 turn out when `Cc1nc2cnccc2n1-c1ccc(C2=Nc3cc(Cl)c(Cl)cc3NC(=O)C2)cc1` was run?
A: 0.07 mg/kg

Q: How did the ED50 turn out when `Cc1nc2cnccc2n1-c1ccc(C2=CCC(=O)c3ccccc3N2)cc1` was run?
A: 0.75 mg/kg

Q: Which ED50 does the source give for `Cc1nc2cnccc2n1-c1ccc(C2CC(=O)N(C)c3cc(Cl)c(Cl)cc3C2)cc1` (stereo not given) here?
A: 0.03 mg/kg

test system: Mus musculus; experiment: The compound was tested for their ability to protect mice from lethal effects after administration of PAF (Platelet-Activating Factor); assay type: functional
Outline: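 Mice were given the compound orally and then a lethal injection of PAF. The value is the oral dose (ED50) that protected the mice from PAF-induced death.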

Q: `CCOC(=O)C1=C(c2ccc(-n3c(C)nc4cnccc43)cc2)NC(C)=C(C(=O)Nc2ccccn2)C1c1ccccc1Cl` (stereo not given) was tested. Which ED50 did it give?
A: 0.26 mg/kg

Q: Which ED50 does the source give for `Cc1nnc2n1-c1sc3c(c1C(c1ccccc1Cl)=NC2)CC(C(=O)N1CCOCC1)C3` (stereo not given) [BEPAFANT] here?
A: 0.1 mg/kg
